Data set [1] concerns the target Potassium voltage-gated channel subfamily KQT member 2 (Mus musculus) (UniProt Q9Z351). The data set can be described thus: Threshold for augmenting KCNQ2 current in HEK 293 stable cell line expressing mKCNQ2 channel. The conditions noted are these: HEK293. In kind it is functional, cell-based. The gist of the method: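 HEK 293 cells stably expressing mKCNQ2, voltage-clamped at -40 mV; compound applied by local superfusion at increasing concentrations, then washed with compound-free saline; concentration–response from three cells with logistic fit.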

The nature of data set [2]: Volume of distribution was determined in dog at 1 mg/kg, iv. The conditions noted are these: in vivo, read-out: Vdss. On the set-up: dose 1 mg/kg, route intravenous. In kind it is ADME, organism-based, Canis lupus familiaris. The gist of the method:
(§1)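 Beagle dogs (n = 3), 1 mg/kg iv as a solution in 50% PEG-400/50% H2O; plasma pharmacokinetics giving clearance, half-life and steady-state volume of distribution.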

Data set [3] is described as follows: Concentration determined in rat brain after 6 hr. The format is ADME, organism-based. In short, it runs like this: (§2)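 Sprague–Dawley rats (n = 3) dosed po at 20 mg/kg as a solution in 100% PEG-400; brain and plasma sampled at 6 h.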
Data set [4] in a line: Clearance rate determined at 1 mg/kg, iv, in dog. The format is ADME, organism-based, Canis lupus familiaris. On the set-up: dose 1 mg/kg. To be noted: in vivo. In short, it runs like this:
as §1

Data set [5] can be described thus: Ratio of concentration of compound in brain to the concentration in plasma. The conditions noted are these: brain and plasma, B/P ratio.
Data set [6] in a line: Ratio of proximal to distal depolarizations determined in rat at 10 mg/kg. In kind it is functional. The gist of the method:
(§3)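 Rats; cortical spreading depression evoked by 10 min application of crystalline KCl to a small parietal cortex region. Compound given intragastrically in PEG 400 vehicle. Depolarizations counted in proximal and distal leads per animal; proximal/distal ratio calculated per group. Group mean ± SEM; Kruskal–Wallis with Dunn's posttest.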

A short description of data set [7]: Ratio of proximal to distal depolarizations determined in rat at 3 mg/kg. The format is functional. In short, it runs like this:
as §3

Data set [8] can be described thus: tmax determined rat at 11 mg/kg, po. The format is ADME, organism-based. More on the design: dose 11 mg/kg, route oral. The conditions noted are these: in vivo.
The nature of data set [9]: Volume of distribution was determined in rat at 5 mg/kg, iv. The format is ADME, organism-based. On the set-up: dose 5 mg/kg, route intravenous. The conditions noted are these: in vivo, read-out: Vdss. In short, it runs like this:
(§4)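 Sprague–Dawley rats (n = 3), 5 mg/kg iv as a solution in 90% PEG-400/10% Tween 80; plasma pharmacokinetics giving clearance, half-life and steady-state volume of distribution.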

Data set [10] is described as follows: Clearance rate determined at 5 mg/kg, iv, in rat. The format is ADME, organism-based. On the set-up: dose 5 mg/kg. The conditions noted are these: in vivo. In short, it runs like this:
as §4

Data set [11] concerns Rattus norvegicus. The data set can be described thus: Ability to reduce the total number of proximal depolarizations was tested in rat parietal cortex at 3 mg/kg, ig. In kind it is functional. To be noted: route intragastric. In short, it runs like this:
as §3

Data set [12] can be described thus: Half-life determined at 1 mg/kg, iv, in dog. In kind it is ADME, organism-based, Canis lupus familiaris. More on the design: dose 1 mg/kg. The conditions noted are these: in vivo. The gist of the method: as §1
The nature of data set [13]: Percentage oral bioavailability determined in dog. In kind it is ADME, organism-based, Canis lupus familiaris. The conditions noted are these: in vivo, read-out: Bioavailabiility. In short, it runs like this: (§5)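 Beagle dogs (n = 3), oral solution at 3 mg/kg in 50% PEG-400/50% H2O, with iv reference at 1 mg/kg; tmax and oral bioavailability derived.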
The nature of data set [14]: tmax determined dog at 3 mg/kg, po. More on the design: dose 3 mg/kg, route oral. In kind it is ADME, organism-based, Canis lupus familiaris. The conditions noted are these: in vivo. The gist of the method:
as §5

For data set [15], the system named is Rattus norvegicus. The data set can be described thus: Ability to reduce the total number of proximal depolarizations was tested in rat parietal cortex at 30 mg/kg, ig. In kind it is functional. To be noted: route intragastric. The gist of the method: as §3
Data set [16] in a line: Concentration determined in rat plasma after 6 hr. The format is ADME, organism-based. In short, it runs like this:
as §2

The nature of data set [17]: Ratio of proximal to distal depolarizations determined in rat at 30 mg/kg. The format is functional. In short, it runs like this: as §3
Data set [18] deals with Rattus norvegicus. The data set can be described thus: Ability to reduce the total number of proximal depolarizations was tested in rat parietal cortex at 10 mg/kg, ig. To be noted: route intragastric. The format is functional. The gist of the method:
as §3

A short description of data set [19]: Half-life determined at 5 mg/kg, iv, in rat. In kind it is ADME, organism-based. On the set-up: dose 5 mg/kg. To be noted: in vivo. The gist of the method:
as §4

The target of data set [20] is Voltage-gated potassium channel, KQT; KCNQ2(Kv7.2)/KCNQ3(Kv7.3) (Homo sapiens, UniProt O43525+O43526). The data set can be described thus: Effect on resting membrane potential in SH-SY5Y human neuroblastoma cells expressing native KCNQ channels.
Data set [21] is described as follows: Percentage oral bioavailability determined in rat. The conditions noted are these: in vivo, read-out: Bioavailabiility. In kind it is ADME, organism-based.
Data set [22] deals with Potassium voltage-gated channel subfamily KQT member 2 (Mus musculus, UniProt Q9Z351). The data set can be described thus: Induced current in Xenopus laevis oocytes expressing cloned mKCNQ2 channels. The format is functional, cell-based, Oocyte. The gist of the method:
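Two-electrode voltage clamp of Xenopus laevis oocytes expressing cloned mKCNQ2; outward current at -40 mV expressed as percent of compound-free control; concentration–response fit for EC50, n = 4–7 oocytes.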

The record followed here is ChEMBL document CHEMBL1145847, “(S)-N-[1-(3-morpholin-4-ylphenyl)ethyl]- 3-phenylacrylamide: an orally bioavailable KCNQ2 opener with significant activity in a cortical spreading depression model of migraine” (J Med Chem, 2003).

Voltage-gated potassium channel, KQT; KCNQ2(Kv7.2)/KCNQ3(Kv7.3), sequence (O43526 whole entry): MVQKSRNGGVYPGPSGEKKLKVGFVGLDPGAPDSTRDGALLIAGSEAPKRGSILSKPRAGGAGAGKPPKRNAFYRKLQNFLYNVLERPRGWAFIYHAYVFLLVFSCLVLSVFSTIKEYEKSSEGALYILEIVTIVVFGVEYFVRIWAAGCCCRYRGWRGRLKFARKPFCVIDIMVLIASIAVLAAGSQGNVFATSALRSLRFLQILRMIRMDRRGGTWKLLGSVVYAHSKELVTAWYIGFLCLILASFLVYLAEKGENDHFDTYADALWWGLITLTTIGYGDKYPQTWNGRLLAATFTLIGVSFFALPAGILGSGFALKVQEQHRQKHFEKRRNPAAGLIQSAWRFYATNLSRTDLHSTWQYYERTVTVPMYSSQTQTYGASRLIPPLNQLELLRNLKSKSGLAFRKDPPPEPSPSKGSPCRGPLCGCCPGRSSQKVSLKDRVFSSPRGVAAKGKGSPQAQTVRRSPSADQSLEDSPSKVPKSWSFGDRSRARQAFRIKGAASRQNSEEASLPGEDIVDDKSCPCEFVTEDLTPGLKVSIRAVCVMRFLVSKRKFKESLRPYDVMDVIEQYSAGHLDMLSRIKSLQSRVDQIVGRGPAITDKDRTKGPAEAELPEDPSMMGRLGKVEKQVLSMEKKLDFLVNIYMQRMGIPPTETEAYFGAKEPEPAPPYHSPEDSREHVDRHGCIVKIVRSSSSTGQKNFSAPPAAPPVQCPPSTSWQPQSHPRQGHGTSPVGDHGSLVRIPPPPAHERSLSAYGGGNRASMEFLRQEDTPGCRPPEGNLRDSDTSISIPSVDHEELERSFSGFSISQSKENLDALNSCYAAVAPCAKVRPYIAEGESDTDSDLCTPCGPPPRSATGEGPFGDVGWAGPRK
Voltage-gated potassium channel, KQT; KCNQ2(Kv7.2)/KCNQ3(Kv7.3), sequence (O43525 whole entry): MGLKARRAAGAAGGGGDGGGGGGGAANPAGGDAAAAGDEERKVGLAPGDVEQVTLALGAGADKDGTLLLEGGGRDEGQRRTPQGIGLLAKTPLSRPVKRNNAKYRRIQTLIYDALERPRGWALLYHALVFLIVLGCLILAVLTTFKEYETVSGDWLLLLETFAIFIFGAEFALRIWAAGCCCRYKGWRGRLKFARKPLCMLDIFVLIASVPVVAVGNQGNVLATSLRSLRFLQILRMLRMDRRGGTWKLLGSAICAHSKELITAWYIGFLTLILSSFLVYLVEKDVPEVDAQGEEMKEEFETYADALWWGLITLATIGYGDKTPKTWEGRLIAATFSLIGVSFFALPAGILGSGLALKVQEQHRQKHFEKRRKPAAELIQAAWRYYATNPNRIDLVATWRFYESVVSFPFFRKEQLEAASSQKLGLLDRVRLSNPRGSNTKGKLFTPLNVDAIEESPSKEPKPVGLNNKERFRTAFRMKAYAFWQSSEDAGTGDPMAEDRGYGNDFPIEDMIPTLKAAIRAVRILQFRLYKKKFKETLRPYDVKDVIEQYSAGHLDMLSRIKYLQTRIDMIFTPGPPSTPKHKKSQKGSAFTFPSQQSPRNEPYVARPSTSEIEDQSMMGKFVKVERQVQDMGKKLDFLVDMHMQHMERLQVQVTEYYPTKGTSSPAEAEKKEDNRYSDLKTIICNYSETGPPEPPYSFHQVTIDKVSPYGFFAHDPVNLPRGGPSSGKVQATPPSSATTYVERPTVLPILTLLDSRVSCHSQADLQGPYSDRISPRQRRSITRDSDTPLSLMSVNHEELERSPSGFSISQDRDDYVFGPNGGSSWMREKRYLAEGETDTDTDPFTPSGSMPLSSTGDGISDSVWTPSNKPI
Potassium voltage-gated channel subfamily KQT member 2, sequence (Q9Z351 whole entry): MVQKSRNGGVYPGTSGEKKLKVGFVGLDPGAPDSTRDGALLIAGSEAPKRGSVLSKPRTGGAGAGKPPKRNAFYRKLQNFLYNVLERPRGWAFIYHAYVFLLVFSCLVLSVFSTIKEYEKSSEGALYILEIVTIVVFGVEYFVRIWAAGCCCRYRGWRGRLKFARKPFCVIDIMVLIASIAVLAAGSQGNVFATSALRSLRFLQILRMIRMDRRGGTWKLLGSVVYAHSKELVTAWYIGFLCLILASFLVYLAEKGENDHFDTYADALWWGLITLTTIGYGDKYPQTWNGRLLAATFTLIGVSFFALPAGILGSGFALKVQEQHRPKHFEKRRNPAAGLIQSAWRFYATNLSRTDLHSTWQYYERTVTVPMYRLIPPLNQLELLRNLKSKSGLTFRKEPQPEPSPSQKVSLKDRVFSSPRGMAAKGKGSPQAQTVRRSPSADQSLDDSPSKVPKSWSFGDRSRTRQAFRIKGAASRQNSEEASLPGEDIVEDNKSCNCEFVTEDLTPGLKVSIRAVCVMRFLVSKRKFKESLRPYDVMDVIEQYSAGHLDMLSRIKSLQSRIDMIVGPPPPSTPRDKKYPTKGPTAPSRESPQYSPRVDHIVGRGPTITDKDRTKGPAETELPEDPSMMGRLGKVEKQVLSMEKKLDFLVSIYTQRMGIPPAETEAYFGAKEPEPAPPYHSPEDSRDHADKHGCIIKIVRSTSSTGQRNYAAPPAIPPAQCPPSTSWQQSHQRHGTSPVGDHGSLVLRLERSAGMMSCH
Potassium voltage-gated channel subfamily KQT member 2 (Mus musculus), sequence (Q9Z351 whole entry, the tested form may be a part): as the sequence (Q9Z351 whole entry) above

By clearance is commonly meant a measure of how efficiently the substance is removed, as volume per time. A higher clearance goes with efficient removal. As usually defined, the Kp is tissue or fluid exposure divided by exposure in the circulation. The term Tmax denotes the time at which the peak concentration occurs. A word on the half-life: it is the time needed for the level to fall by half in the phase considered. For orientation: EC50 means the midpoint of the concentration-response curve. Higher therefore signals lower potency in that assay. Regarding `C[C@H](NC(=O)/C=C/c1ccccc1)c1cccc(N2CCOCC2)c1`, the Concentration in [1] turned out to be 300 nM. For the same compound, the Vd in data set [2] worked out at 3 L/kg; in [9], 2.5 L/kg. Besides, the results for the concentration at 6 h in [3] and in [16] were 631 ng/g and 804 ng/mL, respectively. For the same compound, the results for the clearance in data set [4] and in [10] were 12.7 mL/min/kg and 41 mL/min/kg, respectively. Besides, in data set [5], the concentration ratio (Kp) is 0.78. Also, the P/D in data set [6] came out at 1.15; in data set [7], 1.1; in [17], 1.22. Also, the time to peak (Tmax) in data set [8] came to 5 h; in data set [14], 0.5 h. Further, the No. of depolarizations in the data set with Rattus norvegicus [11] was 36; in the data set with Rattus norvegicus [15], 23; in the data set with Rattus norvegicus [18] it was 25. The values for the half-life in data set [12] and in [19] were 3 h and 2.1 h, respectively. Further, the values for the bioavailability in data set [13] and in data set [21] were 100% and 93%, respectively. The values for the EC50 in data set [20] and in [22] were 0.69 µM and 6 µM, respectively.
